Assay [1] concerns the target T1, Adrenergic receptor alpha-2 (Homo sapiens, UniProt P08913+P18825+P18089).
T1 sequence (P08913 whole entry): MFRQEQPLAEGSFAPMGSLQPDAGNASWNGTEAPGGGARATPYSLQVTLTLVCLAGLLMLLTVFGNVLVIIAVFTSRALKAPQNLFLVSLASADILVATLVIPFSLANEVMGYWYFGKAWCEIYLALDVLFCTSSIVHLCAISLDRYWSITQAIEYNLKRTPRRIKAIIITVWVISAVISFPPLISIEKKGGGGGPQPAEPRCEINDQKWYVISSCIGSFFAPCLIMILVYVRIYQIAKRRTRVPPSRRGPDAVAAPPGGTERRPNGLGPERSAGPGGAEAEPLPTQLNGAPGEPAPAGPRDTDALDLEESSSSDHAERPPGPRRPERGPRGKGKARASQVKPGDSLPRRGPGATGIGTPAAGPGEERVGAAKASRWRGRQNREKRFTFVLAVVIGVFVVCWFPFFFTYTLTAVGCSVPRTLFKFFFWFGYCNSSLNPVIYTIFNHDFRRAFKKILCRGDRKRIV
T1 sequence (P18825 whole entry): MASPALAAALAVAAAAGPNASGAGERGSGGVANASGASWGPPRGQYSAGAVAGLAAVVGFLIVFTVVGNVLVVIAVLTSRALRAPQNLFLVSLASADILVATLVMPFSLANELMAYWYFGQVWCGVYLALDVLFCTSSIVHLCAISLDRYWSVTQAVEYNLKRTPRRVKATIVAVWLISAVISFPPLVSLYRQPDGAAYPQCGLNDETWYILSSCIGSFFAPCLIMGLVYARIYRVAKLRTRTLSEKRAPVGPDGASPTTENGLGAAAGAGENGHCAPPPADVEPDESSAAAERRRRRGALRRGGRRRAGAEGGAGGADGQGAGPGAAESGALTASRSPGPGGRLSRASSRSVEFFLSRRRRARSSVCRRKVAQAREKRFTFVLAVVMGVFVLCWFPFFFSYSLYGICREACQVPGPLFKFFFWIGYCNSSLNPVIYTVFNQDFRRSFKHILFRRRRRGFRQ
T1 sequence (P18089 whole entry): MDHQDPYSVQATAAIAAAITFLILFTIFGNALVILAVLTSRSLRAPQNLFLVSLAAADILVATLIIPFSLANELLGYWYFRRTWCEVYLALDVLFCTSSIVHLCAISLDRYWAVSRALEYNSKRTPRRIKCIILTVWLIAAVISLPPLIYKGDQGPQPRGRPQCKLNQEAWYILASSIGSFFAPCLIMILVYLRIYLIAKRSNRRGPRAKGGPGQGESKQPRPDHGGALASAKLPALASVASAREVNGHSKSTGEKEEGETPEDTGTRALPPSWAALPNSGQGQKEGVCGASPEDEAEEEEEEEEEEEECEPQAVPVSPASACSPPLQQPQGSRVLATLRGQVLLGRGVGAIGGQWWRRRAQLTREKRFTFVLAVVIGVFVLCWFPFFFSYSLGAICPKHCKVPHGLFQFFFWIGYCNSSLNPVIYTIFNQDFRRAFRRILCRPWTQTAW
Nature of the assay: Compound was evaluated for Adrenergic activity against Alpha-2 adrenergic receptor in human platelets. An outline of the steps:
(§1)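 Platelet-rich plasma from drug-free human volunteers (no medication for 10 days) treated with 1 mM aspirin. Inhibitors added at various concentrations 1 min before epinephrine. Read-out is primary-wave aggregation. […] Potency ratio = IC50 of medetomidine / IC50 of analogue.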

For assay [2], the species on record is Rattus norvegicus. As to the kind of experiment: Molar concentration of analogue which shifts concentration curve of phenylephrine to the right by 2-fold (0.3 log units). The assay is classed as functional. A digest of the protocol: (§2)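 Rat aorta (α1) antagonism. KB is the molar analogue concentration that shifts the phenylephrine concentration-response curve 2-fold (0.3 log units) to the right. Derived by computerized analysis of the concentration-response data.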

A short description of assay [3]: Potency ratio is defined as IC50(medetomidine)/IC50(compound). An outline of the steps: as §1
Assay [4] is filed under the species Rattus norvegicus. Nature of the assay: Percent maximal analogue response relative to phenylephrine =100%. The assay is classed as functional. An outline of the steps:
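Rat aorta (α1) contraction. The maximal response to each analogue is expressed as percent of the maximal response to the reference agonist phenylephrine (phenylephrine = 100%). Mean ± SEM, N = 4.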

In assay [5] the target is T2, Adrenergic receptor alpha-1 (Rattus norvegicus, UniProt P15823+P23944+P43140).
T2 sequence (P15823 whole entry): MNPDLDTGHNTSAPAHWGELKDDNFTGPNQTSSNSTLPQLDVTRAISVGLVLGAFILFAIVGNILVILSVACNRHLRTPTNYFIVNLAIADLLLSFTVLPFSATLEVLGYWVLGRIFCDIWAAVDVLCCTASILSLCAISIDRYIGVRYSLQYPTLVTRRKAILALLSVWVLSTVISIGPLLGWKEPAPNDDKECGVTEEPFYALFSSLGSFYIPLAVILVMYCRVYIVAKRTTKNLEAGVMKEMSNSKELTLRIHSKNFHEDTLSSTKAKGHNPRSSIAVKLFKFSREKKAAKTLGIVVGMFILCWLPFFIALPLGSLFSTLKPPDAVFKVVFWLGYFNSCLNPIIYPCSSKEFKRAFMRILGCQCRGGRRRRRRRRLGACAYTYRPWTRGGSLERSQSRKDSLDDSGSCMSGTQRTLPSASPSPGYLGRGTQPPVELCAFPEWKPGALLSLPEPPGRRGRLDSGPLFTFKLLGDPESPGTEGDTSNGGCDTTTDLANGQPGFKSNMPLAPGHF
T2 sequence (P23944 whole entry): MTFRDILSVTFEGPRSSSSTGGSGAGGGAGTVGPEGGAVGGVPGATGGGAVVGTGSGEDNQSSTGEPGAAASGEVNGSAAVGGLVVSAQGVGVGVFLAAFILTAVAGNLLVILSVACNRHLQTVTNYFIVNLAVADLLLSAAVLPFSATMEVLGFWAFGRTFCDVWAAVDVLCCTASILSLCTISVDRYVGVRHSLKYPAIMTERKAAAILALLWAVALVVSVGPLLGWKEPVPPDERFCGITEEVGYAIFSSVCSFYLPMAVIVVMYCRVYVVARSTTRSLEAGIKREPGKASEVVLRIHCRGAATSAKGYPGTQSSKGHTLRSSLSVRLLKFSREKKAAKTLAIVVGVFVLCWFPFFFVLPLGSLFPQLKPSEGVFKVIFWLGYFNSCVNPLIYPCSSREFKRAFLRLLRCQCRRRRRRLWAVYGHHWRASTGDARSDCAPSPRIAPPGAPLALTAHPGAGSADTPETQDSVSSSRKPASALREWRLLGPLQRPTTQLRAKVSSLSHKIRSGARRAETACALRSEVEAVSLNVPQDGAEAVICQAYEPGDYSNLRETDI
T2 sequence (P43140 whole entry): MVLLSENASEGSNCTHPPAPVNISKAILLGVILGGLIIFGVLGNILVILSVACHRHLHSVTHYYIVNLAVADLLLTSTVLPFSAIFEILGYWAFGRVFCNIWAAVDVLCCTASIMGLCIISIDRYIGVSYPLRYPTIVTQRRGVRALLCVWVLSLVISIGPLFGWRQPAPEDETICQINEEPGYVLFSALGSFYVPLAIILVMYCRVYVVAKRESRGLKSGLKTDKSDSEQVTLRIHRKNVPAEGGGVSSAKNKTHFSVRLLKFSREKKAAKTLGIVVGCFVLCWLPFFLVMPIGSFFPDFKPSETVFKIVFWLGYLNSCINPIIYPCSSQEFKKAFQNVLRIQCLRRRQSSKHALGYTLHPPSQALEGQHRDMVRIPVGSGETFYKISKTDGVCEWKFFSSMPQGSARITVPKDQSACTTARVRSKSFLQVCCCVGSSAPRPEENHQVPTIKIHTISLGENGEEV
As to the kind of experiment: Compound was evaluated for Adrenergic activity against Alpha-1 adrenergic receptor from rat aorta.

The target in assay [6] is Adrenergic receptor alpha-1 (Rattus norvegicus) (UniProt P15823+P23944+P43140). As to the kind of experiment: Molar concentration towards Alpha-1 adrenergic receptor which shifts concentration curve of phenylephrine to the right by 2-fold (0.3 log units). An outline of the steps:
as §2

Assay [7] has as its target T1, Adrenergic receptor alpha-2. As to the kind of experiment: Compound was tested for Adrenergic activity against Alpha-2 adrenergic receptor from rat aorta. It is filed as tissue-based.
Assay [8] in a line: Potency ratio is defined as EC50 (medetomidine) / EC50 (compound).

Take `CC(C1=NCCN1)c1ccc2ccccc2c1.Cl` (stereo not given): the IC50 (commonly the concentration needed to halve the response being measured) in assay [1] came to 0.016 nM. Further, the KB in the assay listed under Rattus norvegicus [2] worked out at 0.26 µM. Also, the Potency ratio in assay [3] was determined as 0.21.

In the case of `Cl.c1ccc2c(CC3=NCCN3)cccc2c1` [NAPHAZOLINE HYDROCHLORIDE], the Max in the assay listed under Rattus norvegicus [4] worked out at 68%.

As for `Cc1cccc(C(C)c2c[nH]cn2)c1C.Cl` (stereo not given) [MEDETOMIDINE HYDROCHLORIDE], in assay [5], the EC50 (commonly the midpoint of the concentration-response curve) came to 310 nM. The same compound registered a Max in the assay filed under Rattus norvegicus [4] of 42%.

The compound `CC(c1ccc2ccccc2c1)c1c[nH]cn1.Cl` (stereo not given) yielded an IC50 in assay [1] of 0.12 nM. Besides, the Kb in assay [6] turned out to be 68 nM. Besides, the Potency ratio in assay [3] worked out at 0.028.

The compound `CC(c1ccc2ccccc2c1)c1ncc[nH]1.O=C(O)C(=O)O` (stereo not given) displayed an IC50 in assay [1] of 0.61 nM. In the assay listed under Rattus norvegicus [2], the KB amounted to 1.5e-06 µM. Besides, the Potency ratio in assay [3] came to 0.0054.

`CC(c1c[nH]cn1)c1cccc2ccccc12.Cl` (stereo not given): the IC50 in assay [7] is 0.0034 nM. In assay [5], this compound had a concentration giving a half-maximal response (EC50) of 200 nM. The compound further came in with a Max in the assay filed under Rattus norvegicus [4] of 27%. In addition, the Potency ratio amounted to 1.6 in assay [8] and 0.97 in assay [3].

Regarding `CC(C1=NCCN1)c1cccc2ccccc12.Cl` (stereo not given), the IC50 in assay [1] was 0.014 nM. In the assay filed under Rattus norvegicus [4], this compound returned a Max of 62%. Moreover, the Potency ratio in assay [8] is 0.57; in assay [3], 0.24.

As for `CC(c1ncc[nH]1)c1cccc2ccccc12.Cl` (stereo not given), the half-inhibitory concentration (IC50) in assay [1] was found to be 0.26 nM. In addition, the Max in the assay listed under Rattus norvegicus [4] turned out to be 40%. The Potency ratio in assay [8] stood at 0.04; in assay [3], 0.013.

In turn, `Cl.c1ccc2c(Cc3ncc[nH]3)cccc2c1` gave an IC50 in assay [1] of 0.034 nM. The compound also gave an EC50 in assay [5] of 200 nM. For the same compound, in the assay listed under Rattus norvegicus [4], the Max turned out to be 56%. Also, the Potency ratio in assay [8] is 1.6; in assay [3] it was 0.097.

The values above are taken from ChEMBL document CHEMBL1125381, “Synthesis and alpha-adrenergic activities of 2- and 4-substituted imidazoline and imidazole analogues” (J Med Chem, 1992).
